Source: PMC6800172 (The American journal of Chinese medicine, 2017)

Assays:
[1] = system: LNCaP/AR-luc xenograft tumor; experiment: Histopathology of H&E stained xenograft tumor sections; assay type: in vivo, human; conditions: vs vehicle groups within each experiment
How it was run: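 Tumors dissected at necropsy and fixed in neutral-buffered formalin. H&E-stained sections were examined for necrotic areas, hemorrhage and intravascular cancer-cell emboli.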

[2] = Stability of dosing preparation in EPTG excipient formula; assay type: physicochemical
[3] = Subchronic; assay type: in vivo, mouse; conditions: for Body Weight / Organ height (Mean ± SD) Brain / Organ height (Mean ± SD) Heart / Organ height (Mean ± SD) Kidney / Organ height (Mean ± SD) Liver / Organ height (Mean ± SD) Lung / Organ height (Mean ± SD) Prostate / Organ height (Mean ± SD) Spleen / Organ height (Mean ± SD) Testes: male CD-1 mice, N=6
How it was run: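 24 male CD-1 mice (acclimated 2 weeks) were stratified by weight into 4 groups (N=6). They were gavaged daily, 7 days/week, for 4 weeks with 80, 120 or 160 mg/kg in EPTG 3:6:1:5, or 200 μL vehicle. Body weight was measured weekly, with the dose adjusted to it. At euthanasia organs were weighed, and plasma taken 3 h after the last dose was assayed by HPLC; […].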

[4] = Body weight and organ weight of tumor-bearing SCID-NSG mice; assay type: in vivo; conditions: decursinol 4.5 mg/mouse/day
[5] = Single dose pharmacokinetic study in CD-1 mice; assay type: in vivo; conditions: male, CD-1, mouse, plasma, po, 120 mg/kg
How it was run: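 Male CD-1 mice (7 weeks, ≥1 week on AIN-93M diet) were given a single gavage of 120 mg/kg (3 mg/25 g) in 0.2 mL EPTG 3:6:1:5. Groups of 5–7 were killed at 0.1, 0.25, 0.5, 1, 2, 3, 6, 12 and 24 h. Heparinized cardiac blood was spun at 5000 g for 5 min. Plasma was extracted with ethyl acetate and run on HPLC. AUC0–24h was calculated noncompartmentally; mean ± SEM.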

[6] = Plasma decursinol by HPLC at 3 h after the last dose in SCID-NSG mice; assay type: in vivo, mouse
How it was run: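 Plasma was collected 3 h after the last daily gavage dose (4.5 mg/mouse in EPTG 3:6:1:20) from tumor-bearing male SCID-NSG mice. Plasma with chrysin internal standard was extracted twice with ethyl acetate, dried and reconstituted in methanol. HPLC used a C18 column at room temperature with a water/acetonitrile gradient (20–90% over 15 min, then 90% for 8 min) and diode-array detection at 330 nm.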

[7] = Subchronic; assay type: in vivo, mouse; conditions: 4 weeks; for Plasma biochemistry (Mean ± SD) ALB / Plasma biochemistry (Mean ± SD) ALP / Plasma biochemistry (Mean ± SD) ALT / Plasma biochemistry (Mean ± SD) AST / Plasma biochemistry (Mean ± SD) Amy / Plasma biochemistry (Mean ± SD) BUN / Plasma biochemistry (Mean ± SD) Chol / Plasma biochemistry (Mean ± SD) Gluc / Plasma biochemistry (Mean ± SD) T.Bili: male CD-1 mice, N=6
How it was run: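 After 4 weeks of daily gavage (80, 120 or 160 mg/kg in EPTG 3:6:1:5, or vehicle) in male CD-1 mice, heparinized blood was taken by cardiac puncture at euthanasia. Plasma ALT, AST, ALP, albumin, amylase, BUN, creatinine, glucose, cholesterol and total bilirubin were measured by a veterinary diagnostic laboratory.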

[8] = system: human LNCaP/AR-Luc cells; experiment: LNCaP/AR-Luc xenograft growth in SCID-NSG mice; assay type: in vivo; conditions: decursinol 4.5 mg/mouse/day gavage, 7 days per week, vs vehicle
How it was run: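 Male SCID-NSG mice (n=20/group) received daily gavage in EPTG 3:6:1:20 (300 μL) starting 7 days before s.c. inoculation of 20,000 LNCaP/AR-Luc cells (1:1 Matrigel:serum-free medium, lower right flank). Caliper measurement twice weekly; volume = (L×W²)/2. Tumors weighed at necropsy. Only the 10 largest tumors per group were analyzed; mean ± SD.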

[9] = system: human LNCaP/AR-Luc cells; experiment: Lung metastasis of LNCaP/AR-Luc xenograft by ex vivo bioluminescence imaging; assay type: in vivo; conditions: SCID-NSG mice, decursinol 4.5 mg/mouse/day gavage; control 100% (10 out of 10)
[10] = DOH-3: 3 mg per 25 g body weight (120 mg/kg) daily gavage, 4 weeks
[11] = DOH-4: 4 mg per 25 g body weight (160 mg/kg) daily gavage, 4 weeks
[12] = DOH-3: 3 mg per 25 g body weight (120 mg/kg) daily gavage
[13] = DOH-4: 4 mg per 25 g body weight (160 mg/kg) daily gavage

CC1(C)Oc2cc3oc(=O)ccc3cc2C[C@@H]1O [decursinol]
necrosis extent in tumor sections [1]: did not noticeably differ
time in uniformly dispersed state after dilution from stock concentrate ([2]; EPTG (3:6:1:20) formula): ≤ 20 min
time remaining as clear solution ([2]; new EPTG (3:6:1:5)): more than 1 hour
plasma decursinol level (3 h post last dose) ([3]; CD-1 mice, 80, 120, and 160 mg decursinol/kg daily gavage, 4 weeks, EPTG 3:6:1:5): increase in a dose-dependent manner
body weight change ([3]; CD-1 mice, daily gavage as high as 4 mg/25 g or 160 mg per kg, 4 weeks): did not cause body weight change
weights of liver, kidney, prostate, spleen, lung, heart, testes and brain ([3]; CD-1 mice, subchronic dosing 4 weeks, 80-160 mg/kg): did not affect
Body Weight [3, 10]: 35.97 ± 2.10 g
Organ height (Mean ± SD) Brain [3, 10]: 0.53 ± 0.03 g
Organ height (Mean ± SD) Heart [3, 10]: 0.19 ± 0.01 g
Organ height (Mean ± SD) Kidney [3, 10]: 0.59 ± 0.08 g
Organ height (Mean ± SD) Liver [3, 10]: 1.58 ± 0.14 g
Organ height (Mean ± SD) Lung [3, 10]: 0.20 ± 0.02 g
Organ height (Mean ± SD) Prostate [3, 10]: 0.10 ± 0.02 g
Organ height (Mean ± SD) Spleen [3, 10]: 0.09 ± 0.02 g
Organ height (Mean ± SD) Testes [3, 10]: 0.25 ± 0.03 g
Body Weight [3, 11]: 35.38 ± 1.71 g
Organ height (Mean ± SD) Brain [3, 11]: 0.53 ± 0.02 g
Organ height (Mean ± SD) Heart [3, 11]: 0.20 ± 0.01 g
Organ height (Mean ± SD) Kidney [3, 11]: 0.60 ± 0.08 g
Organ height (Mean ± SD) Liver [3, 11]: 1.54 ± 0.17 g
Organ height (Mean ± SD) Lung [3, 11]: 0.22 ± 0.01 g
Organ height (Mean ± SD) Prostate [3, 11]: 0.12 ± 0.02 g
Organ height (Mean ± SD) Spleen [3, 11]: 0.09 ± 0.02 g
Organ height (Mean ± SD) Testes [3, 11]: 0.24 ± 0.05 g
weight of liver, kidney, testes and prostate at study termination ([4]; SCID-NSG mice, vs vehicle- or D/DA-treated mice): not statistically different
Body Weight ([4]; tumor-bearing SCID-NSG mice, noticeable at 7-8 weeks of treatment): progressive body weight disadvantage
AUC(0-t) [5]: 193 µg·h/mL
plasma decursinol level, decursinol dosing over equi-molar D/DA dosing ([6]; SCID-NSG mice, 3 hours after the last dose): 1.7 folds
concentration at 3 h ([6]; male, SCID-NSG, mouse, plasma, oral, 4.5 mg/mouse): 4100 ng/mL
plasma biochemistry (ALP, AST, ALT, Amy, ALB, BUN, Gluc, Chol, T. Bili) ([7]; CD-1 mice, among the 4 groups): not statistically different
Plasma biochemistry (Mean ± SD) ALB [7, 12]: 2.7 ± 0.2 g/dL
Plasma biochemistry (Mean ± SD) ALP [7, 12]: 47.2 ± 14.6 U/L
Plasma biochemistry (Mean ± SD) ALT [7, 12]: 34.3 ± 21.7 U/L
Plasma biochemistry (Mean ± SD) AST [7, 12]: 82.5 ± 29.6 U/L
Plasma biochemistry (Mean ± SD) Amy [7, 12]: 780.2 ± 70.1 U/L
Plasma biochemistry (Mean ± SD) BUN [7, 12]: 12.3 ± 2.5 mg/dL
Plasma biochemistry (Mean ± SD) Chol [7, 12]: 182.0 ± 38.8 mg/dL
Plasma biochemistry (Mean ± SD) Gluc [7, 12]: 367.3 ± 69.0 mg/dL
Plasma biochemistry (Mean ± SD) T.Bili [7, 12]: 0.27 ± 0.05 mg/dL
Plasma biochemistry (Mean ± SD) ALB [7, 13]: 2.3 ± 0.3 g/dL
Plasma biochemistry (Mean ± SD) ALP [7, 13]: 45.5 ± 9.1 U/L
Plasma biochemistry (Mean ± SD) ALT [7, 13]: 21.0 ± 7.6 U/L
Plasma biochemistry (Mean ± SD) AST [7, 13]: 72.3 ± 29.9 U/L
Plasma biochemistry (Mean ± SD) Amy [7, 13]: 668.0 ± 117.1 U/L
Plasma biochemistry (Mean ± SD) BUN [7, 13]: 14.0 ± 2.2 mg/dL
Plasma biochemistry (Mean ± SD) Chol [7, 13]: 161.0 ± 20.5 mg/dL
Plasma biochemistry (Mean ± SD) Gluc [7, 13]: 408.3 ± 130.0 mg/dL
Plasma biochemistry (Mean ± SD) T.Bili [7, 13]: 0.32 ± 0.10 mg/dL
decreased LNCaP/AR-Luc xenograft tumor growth (top 10 tumors) [8]: 75%
lung metastasis rate [9]: 60%
